Assay outcomes (PubChem BioAssay)
Most compounds without a hit are left out; they make up all but 2.3% or so of the library.
DNMT1 block: human DNMT1 methyltransferase inhibitors, primary screen, biochemical, molecular beacon, fluorescence, HinP1I cleavage, uHTS | DNA (cytosine-5)-methyltransferase 1 (Homo sapiens), P26358 | inhibition (reported as % activation of signal), % at 10 µM | hit rate 0.83% among 360,000 | AID 588458, 2011; in the data active = inhibition above about 50%
Scp-1 inhibitor: Scp-1 phosphatase inhibitors, primary screen, biochemical, colorimetric, uHTS | Recombinant Scp1, phosphopeptide, malachite green phosphate absorbance | inhibition, % at 20 µM | hit rate 0.88% among 340,000 | AID 493091, 2011;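 active = inhibition above about 50% at 20 µM, limit read from the data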;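 also: plate controls were DMSO wells with enzyme for no effect and wells lacking enzyme for full effect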
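System: SCP-1 catalytic domain; Reagent: Phospho 17-mer peptide substrate; Doses: one concentration, 20 µM, with 1.0% DMSO; Incubation: 45 min room-temperature reaction, 5 min colour, 30 min stabiliser; Signal: Phosphate-binding colour reagent, absorbance read at 630 nm.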
Rpn11 block: Rpn11 (PSMD14) deubiquitinase inhibitors, primary screen, biochemical, fluorescence polarization, uHTS; 26S proteasome non-ATPase regulatory subunit 14 (Homo sapiens), O00487; human 26S proteasome, Ub4-pepOG fluorescence polarization; 20S core pre-blocked with epoxomicin; inhibition, % at 20 µM; hit rate 0.59% among 360,000; AID 588493, 2011;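 active = inhibition at 20 µM, scaled to each plate's controls, above about 33%, limit read from the data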
LMPTP inh: LMPTP phosphatase inhibitors, primary screen, biochemical, fluorescence intensity, uHTS | recombinant LMPTP-A, OMFP fluorogenic substrate | inhibition, % at 20 µM | hit rate 0.22% among 360,000 | AID 651560, 2012;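 active = compounds that cut the enzyme signal by at least half of the control window in the single-dose screen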;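 also: plate controls were DMSO wells with enzyme plus substrate for no effect and substrate without enzyme for full effect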
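Assay system: LMPTP-A phosphatase enzyme | Input: 0.625 nM enzyme | Also added: Fluorogenic phosphatase substrate OMFP at 400 µM final | Compound dosing: One test concentration per compound, 20 µM, with 3% DMSO overall | Schedule: 50 min enzyme reaction at room temperature, protected from light | Signal: Fluorescence intensity | Benchmarks: no-enzyme and uninhibited controls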
STEP inh: STEP phosphatase inhibitors, primary screen, biochemical, fluorescence intensity, uHTS; Tyrosine-protein phosphatase non-receptor type 5 (Homo sapiens), P54829; recombinant STEP, OMFP fluorogenic substrate; inhibition, % at 20 µM; hit rate 0.25% among 360,000; AID 588621, 2011;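 active = inhibition at 20 µM, scaled per plate between control wells, above about 37%, limit read from the data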;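 also: 0% = DMSO with enzyme and substrate and 100% = substrate only without enzyme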
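Material: STEP (striatal-enriched tyrosine phosphatase) enzyme, cell-free; Compound dosing: 20 µM single dose in 1% DMSO; Technique: fluorescence read at 480 nm ex / 540 nm em; Times: reaction 20 min, ambient temperature; Medium: 50 mM Bis-Tris pH 6.0 with 2.5 mM DTT and 0.005% Tween 20; Also added: OMFP at 25 µM.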
SUMO1-SIM PPI: modulators of SUMO1 protein-protein interactions, primary screen, biochemical, uHTS; SUMO1 binding to a labelled peptide, TR-FRET, 1 h; inhibition, % at 20 µM; hit rate 0.33% among 360,000; AID 602429, 2012; in the data active = inhibition above about 37%
Rpn11 inh conf: Rpn11 (PSMD14) deubiquitinase inhibitors, confirmation, biochemical, fluorescence polarization, single concentration. AID 602318, 2012. inhibition, % at 20 µM. shares compounds with Rpn11 block. hit rate 29% among 1,900. purified human 26S proteasome, Ub4-pepOG fluorescence polarization; proteasome pretreated with epoxomicin
MMP-2 counter: MMP-2 enzyme inhibition, confirmation, counter-screen for RPN11 inhibitor project, biochemical, fluorescence, single concentration. inhibition, % at 20 µM. hit rate 4% among 1,900. AID 602330, 2012. recombinant MMP-2, FRET peptide cleavage fluorescence. shares compounds with Rpn11 block;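 also: human MMP-2 activated beforehand with APMA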
Thrombin FP: bovine thrombin protease inhibition, confirmation, counter-screen for Rpn11 inhibitor project, biochemical, fluorescence polarization, single concentration; shares compounds with Rpn11 block; bovine thrombin cleavage of Ub4-pepOG; inhibition, % at 20 µM; hit rate 13% among 1,900; AID 602333, 2012;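 active = mean inhibition at least 40% at 20 µM, or signal 3 deviations below plate average, so some actives read negative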;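 also: plate controls were thrombin with DMSO for no effect and buffer wells lacking thrombin for full effect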
Target sequence (P00735 whole entry, looked up): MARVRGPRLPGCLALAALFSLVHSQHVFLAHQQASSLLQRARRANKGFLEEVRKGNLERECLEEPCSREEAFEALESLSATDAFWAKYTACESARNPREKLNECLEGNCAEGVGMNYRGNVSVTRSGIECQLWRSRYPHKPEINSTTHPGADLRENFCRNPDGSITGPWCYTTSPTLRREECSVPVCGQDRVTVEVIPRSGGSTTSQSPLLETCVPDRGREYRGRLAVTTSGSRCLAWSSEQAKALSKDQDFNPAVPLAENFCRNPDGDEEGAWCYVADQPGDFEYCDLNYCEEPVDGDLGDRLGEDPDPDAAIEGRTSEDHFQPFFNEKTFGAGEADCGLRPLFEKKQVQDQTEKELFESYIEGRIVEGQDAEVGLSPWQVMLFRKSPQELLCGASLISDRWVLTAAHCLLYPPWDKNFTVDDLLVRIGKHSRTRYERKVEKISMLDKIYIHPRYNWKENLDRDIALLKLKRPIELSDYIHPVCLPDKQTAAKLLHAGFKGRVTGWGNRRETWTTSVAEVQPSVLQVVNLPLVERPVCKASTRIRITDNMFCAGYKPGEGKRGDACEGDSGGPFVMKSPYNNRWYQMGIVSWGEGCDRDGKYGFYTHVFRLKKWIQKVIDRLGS
* marks the source's active call; other numbers are inactive results; . = no result shown; + = active, no number. Rule as the data show it, unless noted: active = inhibition above about 40%; inactive = the rest.

SMILES	DNMT1 block	Scp-1 inhibitor	Rpn11 block	LMPTP inh	STEP inh	SUMO1-SIM PPI	Rpn11 inh conf	MMP-2 counter	Thrombin FP
COc1cccc(OC)c1C(=O)NCCN1CCN(C(=O)c2c(OC)cccc2OC)CC1	-10	-10	134*	-3	-3	-1	-2	-14	-17
O=c1nc(/C=C/c2cc([N+](=O)[O-])ccc2Cl)cc(C(F)(F)F)[nH]1	12	31	1	3	4	2	.	.	.
COC(=O)Nc1ccc2c(c1)N(C(=O)CCCl)c1ccccc1S2	-11	-11	1	3	2	5	.	.	.
COC(=O)CNC(=O)c1c(-c2ccccc2Cl)noc1C	2	0	-3	-1	-1	-1	.	.	.
O=C(NCCCN1CCOCC1)c1cccc(NC(=O)c2ccccc2)c1	0	-2	46*	-1	-1	1	-3	-18	-7
CCOC(=O)C1=C(C)N=c2s/c(=C\c3ccc(OCC(=O)O)cc3)c(=O)n2C1c1ccc(Cl)cc1 (centres undefined)	8	31	46*	17	34	1	91*	-11	20
O=C(NCCCN1CCCCCC1)c1ccc(CS(=O)(=O)Cc2ccccc2F)o1	-31	-38	73*	34	0	19	75*	-436	3
COc1ccc(/C=C/C(=O)OCc2cc(=O)n3c(n2)sc2ccccc23)cc1	6	-2	3	3	3	-5	.	.	.
O=S1(=O)N=C(N2CCCc3ccccc32)c2ccccc21	1	6	0	-1	-2	2	.	.	.
Cn1c(=O)oc2cc(S(=O)(=O)N3CCN(c4ccc(F)cc4)CC3)ccc21	0	1	44*	2	0	-1	14	6	-5
CCC(=O)N1CCc2cc(S(=O)(=O)N3CCc4ccccc4C3)ccc21	-6	-8	56*	1	2	-8	8	6	11
Fc1ccc(-c2nc3c4ccccc4ccn3c2Cc2cccc(Cl)c2)cc1	-1	.	43*	6	-2	1	68*	4	74*
O=C(O)CSc1ncnc2scc(-c3ccc(Br)cc3)c12	1	-1	51*	-1	-2	-1	37	-1	25
COc1ccccc1N1CCN(Cc2cc(Br)c(O)c3ncccc23)CC1	-7	-11	45*	7	0	-10	31	34	-21
CN1CCN(C(=S)NC(=O)c2ccc(Br)cc2)CC1	2	-4	-2	-6	-4	-5	.	.	.
COc1ccc(C)cc1NC(=O)CCCN1C(=O)C2CC=CCC2C1=O (centres undefined)	0	-2	8	1	0	-2	.	.	.
Cc1ccc([C@@H]2CC(=O)[C@@H]3CN(S(=O)(=O)c4ccc(C)cc4)[C@H](c4ccccc4F)C[C@@H]3N2S(=O)(=O)c2ccc(C)cc2)cc1	-4	.	50*	1	0	4	5	8	0
Cc1ccc(C2(C)NC(=O)N(CC(=O)N3CCN(C(=O)c4cccs4)CC3)C2=O)cc1 (centres undefined)	-2	-3	0	4	0	17	.	.	.
O=C(/C=C/c1ccc2c(c1)OCO2)Nc1nc2ccccc2s1	39	-4	-10	1	1	-1	.	.	.
COc1ccc(-c2cc(-c3ccccc3)nc(SC(C)C(=O)O)c2C#N)cc1 (centres undefined)	-2	-12	4	3	4	4	.	.	.
O=C(Nc1ccc2oc(-c3ccccc3)nc2c1)c1ccc2c(c1)OCCO2	-1	-12	1	-1	-6	2	.	.	.
CN1C(=O)/C(=C\C=C2/CCCN2C)N(C)C1=S	-3	-2	77*	7	-1	-36	74*	-94	60*
CCOc1cc(/C=C2\SC(=S)N(C(C(=O)O)c3ccccc3)C2=O)ccc1O (centres undefined)	-4	4	112*	1	1	-22	63*	13	72*
O=C(COc1ccc(C(=O)c2ccccc2)cc1)Nc1cccnc1	-2	-3	-1	0	-1	7	.	.	.
COc1ccc(N=C2SC(C(=O)Nc3ccc(OC)cc3)CC(=O)N2CCN2CCOCC2)cc1 (centres undefined)	-1	0	2	-1	-1	-2	.	.	.
SMILES	DNMT1 block	Scp-1 inhibitor	Rpn11 block	LMPTP inh	STEP inh	SUMO1-SIM PPI	Rpn11 inh conf	MMP-2 counter	Thrombin FP
CCN(CC)c1ccc(/C=N/NC(=O)Nc2ccccc2)cc1	-17	-1	0	4	2	-10	.	.	.
O=C(/C=C/c1ccco1)Nc1ccc(-c2nc3ccccc3[nH]2)cc1	50	-3	56*	37	5	1	5	-2	-35
CCc1cc2c(SCc3nc4sc(C(C)=O)c(C)c4c(=O)[nH]3)ncnc2s1	-5	-5	65*	-1	-1	-9	77*	55*	46*
Oc1c(CN2CCCCC2)cc(COCc2ccccc2)c2cccnc12	-5	-9	76*	1	5	-14	39	30	-11
C=CCNC(=O)c1ccc2c(c1)N(CC)C(=O)c1ccccc1S2	0	-5	-1	-2	-5	1	.	.	.
CCOC(=O)C1=C(C)N=c2s/c(=C\c3ccc(O)c([N+](=O)[O-])c3)c(=O)n2C1c1ccccc1OC (centres undefined)	-26	13	40*	-1	2	-21	24	-21	-4
Cc1c(Cl)cccc1NC(=O)CCC(=O)NNC(=O)c1ccco1	3	-4	0	2	-4	0	.	.	.
Nc1ccc(/C=C/C(=O)c2ccco2)cc1	-5	-6	90*	1	-5	-16	77*	-31	67*
FC(F)Oc1ccc(NC(=S)NNc2ccnc3cc(Cl)ccc23)cc1	-13	3	50*	9	10	-10	84*	39	+
